In article PMC5126733 (Journal of medicinal chemistry, 2015):

Experiments:
[1] = target: T1, recombinant human ER-α (Homo sapiens, UniProt P03372); conditions: at 100 μM compound; compound 7; cited from earlier work
T1 sequence (P03372 1-595): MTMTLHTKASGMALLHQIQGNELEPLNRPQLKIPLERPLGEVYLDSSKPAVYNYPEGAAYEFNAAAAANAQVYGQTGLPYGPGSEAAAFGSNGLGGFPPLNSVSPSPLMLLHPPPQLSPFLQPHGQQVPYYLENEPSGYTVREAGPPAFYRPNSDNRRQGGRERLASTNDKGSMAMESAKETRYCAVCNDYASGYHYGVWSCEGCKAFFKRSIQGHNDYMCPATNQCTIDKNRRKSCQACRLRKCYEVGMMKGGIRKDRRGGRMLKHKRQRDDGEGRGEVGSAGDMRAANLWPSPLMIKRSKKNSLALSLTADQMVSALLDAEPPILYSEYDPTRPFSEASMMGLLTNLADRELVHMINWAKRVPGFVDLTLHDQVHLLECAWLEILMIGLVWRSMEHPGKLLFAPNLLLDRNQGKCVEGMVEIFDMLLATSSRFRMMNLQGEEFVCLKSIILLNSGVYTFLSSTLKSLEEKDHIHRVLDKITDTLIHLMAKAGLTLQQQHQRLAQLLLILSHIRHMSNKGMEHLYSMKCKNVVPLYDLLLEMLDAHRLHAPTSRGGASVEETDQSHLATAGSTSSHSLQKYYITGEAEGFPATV

[2] = tested on: ER in MCF-7-2a cells; conditions: cited from earlier work
[3] = target: T2, recombinant human aromatase (CYP19) (Homo sapiens, UniProt P11511); assay: Inhibition of recombinant human aromatase; assay type: biochemical; conditions: ratio of aromatase IC50 values vs compound 7
T2 sequence (P11511 1-503): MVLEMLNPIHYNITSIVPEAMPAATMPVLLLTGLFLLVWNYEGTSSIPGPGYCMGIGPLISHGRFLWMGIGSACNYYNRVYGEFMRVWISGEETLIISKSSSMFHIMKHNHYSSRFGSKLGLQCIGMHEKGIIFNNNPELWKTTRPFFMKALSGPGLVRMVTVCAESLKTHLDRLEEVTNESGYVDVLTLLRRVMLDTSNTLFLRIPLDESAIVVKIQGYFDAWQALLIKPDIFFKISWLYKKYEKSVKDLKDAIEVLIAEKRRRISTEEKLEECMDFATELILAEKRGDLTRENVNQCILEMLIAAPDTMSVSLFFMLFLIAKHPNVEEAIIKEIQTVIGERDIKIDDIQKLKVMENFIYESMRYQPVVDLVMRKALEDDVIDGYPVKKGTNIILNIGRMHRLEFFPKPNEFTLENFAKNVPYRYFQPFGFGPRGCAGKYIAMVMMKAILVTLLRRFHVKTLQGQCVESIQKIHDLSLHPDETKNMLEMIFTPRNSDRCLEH

[4] = tested on: progesterone receptor (PGR) mRNA expression in MCF-7 human breast cancer cells; assay: Antagonism of β-estradiol; assay type: cell-based; conditions: MCF-7 cells, 1 μM compound, 10 nM E2, 24 h
Outline: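 MCF-7 cells were grown in MEM with 10% FBS at 37 °C in 5% CO2, then preconditioned 72 h in charcoal-stripped FBS. They were treated 24 h with 1 μM test compound, vehicle (0.1% methanol) or a positive-control antiestrogen, all with 10 nM E2. PGR mRNA was measured by TaqMan RT-qPCR (40 cycles), normalized to GAPDH by 2−ΔΔCt, and expressed as % of E2-stimulated expression.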

[5] = tested on: postmenopausal women with breast cancer; conditions: five-year ATAC trial, anastrozole alone compared to tamoxifen alone; cited from earlier work
[6] = combination arm (with tamoxifen) of the ATAC trial; cited from earlier work

For `CCC(=C(c1ccc(O)cc1)c1ccc(O)cc1)c1ccccc1` [Compound 7], the ER-α percent competition [1] is listed as 80% competition and the ER antagonist/agonist character [2] is listed as “good ER antagonist without significant agonistic side effects”.
With `Oc1ccc(C(=C(Cn2ccnc2)c2ccccc2)c2ccc(O)cc2)cc1` [Compound 12, 4,4'-(3-(1H-Imidazol-1-yl)-2-phenylprop-1-ene-1,1-diyl)diphenol] the “fold improvement in aromatase inhibitory activity compared with 7” value [3] was > 5000 fold and the “PGR mRNA expression level in the presence of 10 nM E2 (E2 alone = 100%)” value (from here on “PGR mRNA expression level … (E2 alone = 100%)”) [4] was 26-31%.
For `Oc1ccc(C(Cn2ccnc2)=C(c2ccc(O)cc2)c2ccc(O)cc2)cc1` [Compound 18a, 4,4',4”-(3-(1H-Imidazol-1-yl)prop-1-ene-1,1,2-triyl)triphenol], the “PGR mRNA expression level … (E2 alone = 100%)” value [4] was 26-31%.
In the case of `Oc1ccc(C(=C(Cn2ccnc2)c2ccc(O)c(F)c2)c2ccc(O)cc2)cc1` [Compound 18b, 4,4'-(2-(3-Fluoro-4-hydroxyphenyl)-3-(1H-imidazol-1-yl)prop-1-ene-1,1-diyl)diphenol], the “PGR mRNA expression level … (E2 alone = 100%)” value [4] is reported as 26-31%.
With `Nc1ccc(C(Cn2ccnc2)=C(c2ccc(O)cc2)c2ccc(O)cc2)cc1` [Compound 26, 4,4'-(2-(4-Aminophenyl)-3-(1H-imidazol-1-yl)prop-1-ene-1,1-diyl)diphenol] the “PGR mRNA expression level … (E2 alone = 100%)” value [4] was 26-31%.
For `CC(C)(C#N)c1cc(Cn2cncn2)cc(C(C)(C)C#N)c1` [anastrozole], the “improvement of disease-free survival” value [5] is listed as 13%, the “reduction in occurrence of contralateral breast cancer” value [5] is listed as 42% and the “reduction in risk of distant metastasis” value [5] is listed as 14%. For the same molecule, the “reduction in the time-to-recurrence” value [5] was 21% and the “lowering of serum concentration of anastrozole in the combination arm” value [6] was 27%.
For Endoxifen, the “PGR mRNA expression level … (E2 alone = 100%)” value [4] was 10%.
